Laboratory results: PubChem BioAssay
Activity calls are given as the source filed them.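 How the source made its calls, unless noted: active means mean duplicate potentiation above the buffer control mean plus 5 SD of buffer wells; inactive means the rest.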

Experiments:
[1] = thallium flux activation in parental CHO cells, counter-screen for KCNQ1 potentiator project (AID 493006;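 active means duplicate-averaged activation above buffer control mean plus 5 SD of those controls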); settings: parental CHO-K1 cells, FluxOR thallium flux, at 10 µM; active compounds read high
Procedure, shortened: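 Test system: parental CHO-K1 cells, FluxOR dye-loaded / Probe or stimulus: potassium plus thallium depolarizing stimulus, 5x stock 12.5 mM K2SO4, Tl2SO4 / Timing: overnight 37 °C plating, 90 min dye, 20 min dark compound / Measured by: kinetic thallium-flux fluorescence / Read-out: max-minus-min fluorescence over baseline, percent of buffer-to-R-L3 span / Benchmarks: buffer and R-L3 controls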

[2] = biological target: Potassium voltage-gated channel subfamily KQT member 1 (Homo sapiens) (UniProt P51787); experiment: KCNQ1 potassium channel potentiators, confirmation, FluxOR thallium flux, CHO cells, duplicates (AID 493007;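 active means potentiation averaged over duplicate wells exceeding buffer-only control mean by more than 3 SD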;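 on outcome: cells depolarized by a potassium plus thallium sulfate stimulus after compound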;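 on potentiation: 0% = buffer-only wells and 100% = R-L3 activator control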); settings: KCNQ1 cell line, FluxOR thallium flux fluorescence, at 10 µM; active compounds read high, % of reference activator effect, buffer zero
Procedure, shortened: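 Assay system: CHO cells carrying KCNQ1 | Controls: Buffer and R-L3 controls | Schedule: FluxOR dye loading 90 min, compound exposure 20 min, room temperature | Read-out: Baseline-normalized fluorescence change, percent of buffer-to-R-L3 range | Replicates: Each compound tested in duplicate | Technique: Kinetic thallium influx fluorescence with FluxOR dye, 10 s baseline, 110 s post-stimulus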

[3] = biological target: Potassium voltage-gated channel subfamily KQT member 2 (Rattus norvegicus) (UniProt O88943); experiment: rat KCNQ2 channel potentiation, selectivity assay for KCNQ1 potentiator project, KCNQ2-CHO-K1 cells (AID 493009); settings: FluxOR thallium flux fluorescence, at 10 µM; active compounds read high, scaled: buffer 0, activator control 100;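 further: assay conditions were tuned for KCNQ1 rather than KCNQ2 modulators; signal is max minus min fluorescence divided by baseline after thallium stimulus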
[4] = biological target: Potassium voltage-gated channel subfamily KQT member 1 (Homo sapiens) (UniProt P51787); experiment: KCNQ1 channel current potentiators, confirmation, orthogonal assay for KCNQ1 potentiator project, IonWorks patch clamp, KCNQ1-CHO cells (AID 493184;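 active means current rise at least 3 SD above the untreated control mean in each of two repeat wells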); settings: automated patch clamp current, at 10 µM; active compounds read high
Procedure, shortened: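 Material: KCNQ1-expressing CHO cells; doses: 10 µM final, single point; probe or stimulus: voltage step from -90 mV holding to +40 mV, 2,000 ms; signal: automated voltage clamp, amphotericin B perforated patch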

Potassium voltage-gated channel subfamily KQT member 1 (Homo sapiens), sequence (P51787 whole entry, looked up): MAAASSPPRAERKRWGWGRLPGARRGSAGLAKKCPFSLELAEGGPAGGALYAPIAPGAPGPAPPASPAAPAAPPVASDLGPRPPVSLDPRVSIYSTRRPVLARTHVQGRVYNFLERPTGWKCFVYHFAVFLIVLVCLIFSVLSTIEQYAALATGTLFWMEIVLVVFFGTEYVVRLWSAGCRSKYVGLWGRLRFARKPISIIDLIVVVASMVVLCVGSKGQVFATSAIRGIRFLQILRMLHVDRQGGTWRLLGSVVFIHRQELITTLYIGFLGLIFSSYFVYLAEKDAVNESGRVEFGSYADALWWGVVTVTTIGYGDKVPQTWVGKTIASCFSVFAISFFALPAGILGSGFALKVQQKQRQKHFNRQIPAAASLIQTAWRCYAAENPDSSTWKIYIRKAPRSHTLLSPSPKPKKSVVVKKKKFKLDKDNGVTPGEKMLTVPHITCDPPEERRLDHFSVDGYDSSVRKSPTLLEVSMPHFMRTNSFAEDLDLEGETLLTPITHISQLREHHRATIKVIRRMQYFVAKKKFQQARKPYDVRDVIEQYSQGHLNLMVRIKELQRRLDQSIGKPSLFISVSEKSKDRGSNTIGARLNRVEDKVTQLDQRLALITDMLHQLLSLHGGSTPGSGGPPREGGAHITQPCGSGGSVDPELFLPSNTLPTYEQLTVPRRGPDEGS
Potassium voltage-gated channel subfamily KQT member 2 (Rattus norvegicus), sequence (O88943 whole entry, looked up): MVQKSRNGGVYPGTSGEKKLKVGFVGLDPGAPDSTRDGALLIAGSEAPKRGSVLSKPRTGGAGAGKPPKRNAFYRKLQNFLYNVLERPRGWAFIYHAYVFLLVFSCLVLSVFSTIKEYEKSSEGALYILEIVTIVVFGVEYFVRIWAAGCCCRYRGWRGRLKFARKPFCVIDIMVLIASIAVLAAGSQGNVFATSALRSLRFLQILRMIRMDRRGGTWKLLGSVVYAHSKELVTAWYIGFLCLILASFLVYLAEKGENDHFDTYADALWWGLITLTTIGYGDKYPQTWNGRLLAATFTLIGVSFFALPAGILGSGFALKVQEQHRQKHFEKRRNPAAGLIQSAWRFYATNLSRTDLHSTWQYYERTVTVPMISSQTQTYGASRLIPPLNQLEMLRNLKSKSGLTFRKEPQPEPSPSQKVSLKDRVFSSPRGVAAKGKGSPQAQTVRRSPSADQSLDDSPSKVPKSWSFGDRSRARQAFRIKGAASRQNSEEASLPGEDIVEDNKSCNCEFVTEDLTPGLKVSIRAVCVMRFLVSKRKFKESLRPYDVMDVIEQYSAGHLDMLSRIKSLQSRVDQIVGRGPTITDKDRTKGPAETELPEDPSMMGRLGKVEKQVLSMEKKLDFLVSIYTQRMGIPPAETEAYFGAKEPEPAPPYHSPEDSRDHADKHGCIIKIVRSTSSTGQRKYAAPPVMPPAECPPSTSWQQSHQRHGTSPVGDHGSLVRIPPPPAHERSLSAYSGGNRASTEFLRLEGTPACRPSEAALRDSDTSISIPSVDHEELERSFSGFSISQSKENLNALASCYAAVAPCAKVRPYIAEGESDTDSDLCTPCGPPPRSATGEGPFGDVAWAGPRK

SMILES	outcome [1]	outcome [2]	outcome [3]	outcome [4]	activation [1]	potentiation [2]	potentiation [3]
Fc1ccc(COc2ccc(Br)cc2CNCc2ccncc2)cc1	inactive	inactive	inactive	inactive			
COc1ccc(-n2cc(CNC3CCN(C)CC3)c(-c3cccc(F)c3)n2)cc1			inactive	inactive	142% (active)	31% (active)	
Cc1ccc(Cn2c(SCC(=O)N3CC(=O)Nc4ccccc43)nc3ccccc3c2=O)cc1	inactive	inactive	inactive	inactive			
O=C(NC(=S)N1CCc2ccccc21)c1ccccc1Cl				inactive	443% (active)	130% (active)	416% (active)
Cc1ccc(C(=O)CC(=O)COc2ccc(Cl)cc2)cc1	inactive			inactive		184% (active)	252% (active)
O=C1c2ccccc2NC(c2ccccc2O)N1O (stereo not given)				inactive	248% (active)	82% (active)	262% (active)
S=c1[nH]cnc2sc(-c3ccccc3)cc12				inactive	520% (active)	274% (active)	586% (active)
C=CCn1c(=S)[nH]c2sc3c(c2c1=O)CCCC3				inactive	294% (active)	97% (active)	294% (active)
COC(=O)CSc1nc(N)c2c3c(sc2n1)C(c1ccccc1)SC(c1ccccc1)C3 (stereo not given)	inactive	inactive	inactive	inactive			
CCC1(c2ccc(Cl)cc2)NC(=S)N(c2ccc(C)cc2)N1 (stereo not given)				inactive	574% (active)	302% (active)	604% (active)
CCCCNC(=S)NC(=O)c1ccc([N+](=O)[O-])cc1				inactive	168% (active)	29% (active)	190% (active)
S=C1NC2(CCCCC2)Cc2ccccc21	inactive	inactive	inactive	inactive			
COC(=O)c1cccnc1NC(=S)NC1CCCCC1				inactive	208% (active)	36.5% (active)	233% (active)
Cc1nc2c(c3c1[nH]c1ccccc13)C(=O)CC(C)(C)C2	inactive	inactive	inactive	inactive			
O=C(c1ccccc1NS(=O)(=O)c1ccc(Br)cc1)N1CCOCC1				inactive	306% (active)	112% (active)	326% (active)
O=c1c(-c2ccccc2)[n+]([O-])c2ccccc2n1O	inactive	inactive	inactive	inactive			
COc1ccc(-n2c(NCCN(C)C)nc3sc4c(c3c2=O)CCCCC4)cc1	inactive	inactive	inactive	inactive			
CC1CN(c2nc(-c3ccc(Br)cc3)nnc2-c2ccccc2)CC(C)N1 (stereo not given)	inactive	inactive	inactive	inactive			
Cc1ccc(-c2nc3ccc(Cl)cc3c(=O)n2O)cc1				inactive	558% (active)	221% (active)	523% (active)
Cc1cc(=O)oc2cc(OCC3CC(c4ccccc4Cl)=NO3)ccc12 (stereo not given)			inactive	inactive	156% (active)	30.5% (active)	

SMILES	outcome [1]	outcome [2]	outcome [3]	outcome [4]	activation [1]	potentiation [2]	potentiation [3]
CCCCCCCCCCC[N+](C)(C)CC/C=C1/c2ccccc2Sc2ccc(Cl)cc21			inactive	inactive	184% (active)	64% (active)	
CCCCOC(=O)c1ccc(NC(=S)NC(=O)c2c(Cl)cnn2C)cc1	inactive			inactive		77.5% (active)	160% (active)
CCN(CC)C(=O)c1[nH]cnc1C(=O)NCC(=O)OC(C)(C)C	inactive	inactive	inactive	inactive			
COC(=O)c1ccccc1NC(=O)Cn1c(=O)n(Cc2ccccc2)c(=O)c2c(C)c(C)sc21	inactive	inactive	inactive	inactive			
Cn1ncc([N+](=O)[O-])c1C(=O)N/N=C/c1ccc(F)cc1	inactive	inactive	inactive	inactive			
CC(C)(C)C1CCc2c(sc(NC(=O)C3CC=CCC3C(=O)O)c2C#N)C1 (stereo not given)				inactive	178% (active)	53% (active)	184% (active)
CC(=O)OCC(=O)[C@@]1(OC(C)=O)[C@@H](C)C[C@H]2[C@@H]3C[C@H](F)C4=CC(=O)C=C[C@]4(C)[C@@]3(F)[C@@H](O)C[C@@]21C	inactive	inactive	inactive	inactive			
Cn1c(=NC(=O)c2ccco2)sc2cccc(F)c21	inactive	inactive	inactive	inactive			
CCC(O)C1CCN(Cc2cn(Cc3ccccc3)nc2-c2cc3ccccc3o2)CC1 (stereo not given)				inactive	170% (active)	75% (active)	230% (active)
COc1ccc(S(=O)(=O)NCCOc2ccccc2)cc1OC	inactive	inactive	inactive	inactive			
CCOc1cc(CNCCCN2CCOCC2)ccc1OCC(=O)NC(C)(C)C	inactive	inactive	inactive	inactive			
COc1ccc(CCC(=O)NCCOc2ccc(C)cc2)cc1	inactive	inactive	inactive	inactive			
CCOC(=O)C1CCN(C(=O)COc2cc(C)c(Br)c(C)c2)CC1	inactive	inactive	inactive	inactive			
Cc1ccc(C(=O)N/C(=C\c2ccc(-c3ccccc3[N+](=O)[O-])o2)C(=O)NCCCN2CCOCC2)cc1	inactive	inactive	inactive	inactive			
NC(=O)c1cccc(N=Cc2cc(Cl)cc(Cl)c2O)c1				inactive	178% (active)	25% (active)	154% (active)
Nc1ccccc1OCCOCCOc1ccccc1N	inactive	inactive	inactive	inactive			
COc1ccc(CC(=O)c2ccccc2C(=O)O)cc1	inactive	inactive	inactive	inactive			
CCCc1cc(=O)[nH]c(SCC(=O)NC(=O)c2ccccc2)n1	inactive	inactive	inactive	inactive			
O=C(NCc1cccs1)C1CC(c2ccccc2O)=NO1 (stereo not given)	inactive	inactive	inactive	inactive			
CNC(=S)N/N=C/c1cc(Br)cc(Br)c1O		inactive	inactive	inactive	168% (active)		

SMILES	outcome [1]	outcome [2]	outcome [3]	outcome [4]	activation [1]	potentiation [2]	potentiation [3]
O=C(COc1ccccc1[N+](=O)[O-])Nc1cccnc1				inactive	186% (active)	41.5% (active)	172% (active)
COc1ccc(-c2cnc3c(c2)CCC3(C#N)C#N)cc1	inactive	inactive	inactive	inactive			
Cc1ccc(-c2nc3ccccc3c(=O)n2O)cc1				inactive	169% (active)	19% (active)	171% (active)
O=C(NC(=S)Nc1ccccc1N1CCCC1)c1cccc(F)c1	inactive			inactive		37% (active)	144% (active)
CC1CCCC(NC(=S)NC(=O)c2ccccc2Br)C1C (stereo not given)	inactive		inactive	inactive		29.5% (active)	
Cc1cc(N2CCN(C)CC2)nc2ccc(NC(=S)NCCCN3CCc4ccccc4C3)cc12	inactive	inactive	inactive	inactive			
Cc1ccccc1OCC(=O)N=Nc1c(O)n(C)c2ccccc12				inactive	188% (active)	42% (active)	188% (active)
COc1ccc(-c2csc(N(CCCN(C)C)C(=O)c3ccccc3Cl)n2)cc1	inactive	inactive	inactive	inactive			
CC(C)N(C(=O)CSc1ncnc2sc(-c3ccccc3)cc12)C(C)C	inactive	inactive	inactive	inactive			
CCN1C(=O)/C(=C/c2ccc(OCc3ccc(C(=O)O)cc3)c(Cl)c2)NC1=S		inactive		inactive	136% (active)		168% (active)
Oc1c(Br)cc(Br)cc1C=Nc1cccnc1			inactive	inactive	146% (active)	48% (active)	
O=C(NC(=S)NCCC1=CCCCC1)c1ccco1				inactive	324% (active)	97% (active)	315% (active)
CNc1nc(N)c([N+](=O)[O-])c(Nc2cccc(F)c2)n1	inactive	inactive	inactive	inactive			
CCSc1nc2c(sc3ccccc32)c(=O)n1C(C)C				inactive	310% (active)	206% (active)	479% (active)
COc1ccc(OC)c(S(=O)(=O)CC(O)CS(=O)(=O)c2ccccc2)c1 (stereo not given)	inactive	inactive	inactive	inactive			
CCCN1C(=O)/C(=C/c2ccc(C)s2)NC1=S				inactive	395% (active)	194% (active)	412% (active)
O=C(NC(=S)Nc1ccccc1Br)c1ccco1	inactive	inactive	inactive	inactive			
CCOC(=O)Cc1csc(NC(=S)NC(=O)C(C)(C)C)n1		inactive	inactive	inactive	136% (active)		
CCn1c(SCC(N)=O)nc2sc3c(c2c1=O)CCCC3				inactive	153% (active)	34% (active)	147% (active)
c1ccc(CCCNc2ncnc3nc[nH]c23)cc1				inactive	316% (active)	78.5% (active)	291% (active)
